# Assay results as given in PubChem BioAssay.
# The source made the active and inactive calls.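 Rule for the calls, unless noted: active = viability at or below 30% in both replicate assays; inconclusive = viability at or below 30% in just one of the two assays; inactive = the rest.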
# Legend:
# [1] = SK-BR-3 cell growth inhibitors, pilot screen, 24 h, human (AID 572;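 active = viability at or below 10% of carrier control in both of two separate runs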;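 note: compound exposure lasted between 18 and 24 h rather than exactly 24 h; 100% = carrier-treated control wells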); details: SK-BR-3 viability, CellTiter-Glo luminescence, at 10 µM, stronger effect = lower value
# [2] = HUVEC growth inhibition – cell-based, human, primary screen (AID 575); details: HUVEC proliferation, CellTiter-Glo luminescence, 72 h; at 10 µM; stronger effect = lower value;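 note: 100% = median of untreated cell wells with 0.1% DMSO on each plate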
# Procedure, shortened: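 System: primary human umbilical vein endothelial cells; Quantity: 1250 endothelial cells in each well; Buffer or medium: supplemented EBM, 2% fetal bovine serum; Doses: one dose, 10 µM final, 0.1% DMSO; Incubation: 72 h compound incubation; Technique: ATP-based CellTiter-Glo luminescent read; Evaluation: percent of median DMSO-control luminescence; Controls: vehicle and MePR control wells.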
# [3] = growth inhibitors of H69AR lung tumor, primary screen, human, duplicate replicates (AID 580;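 active = viability at or under a set limit in both replicates, limit being median viability minus 3 SD, cut at about 48% in these data, passing the limit was not always enough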;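 note: 100% = mean luminescence of untreated wells and 0% = no signal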); details: H69AR lung tumor cells viability, ATP luminescence, 72 h; at 10 µM; stronger effect = lower value
# [4] = reversal of MRP1-mediated doxorubicin resistance, pilot screen, H69AR cells, doxorubicin co-treatment (AID 601;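 active = viability loss from added drug above about 55%, and viability with drug at most 40%, in both replicates, limit read from the data, passing the limit was not always enough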); details: CellTiter-Glo, 72 h, at 10 µM; for differential viability (reversal): stronger effect = higher value
# [5] = 384-well plate pilot, post-Golgi transport modulator project, inhibition of yeast transport mutant growth (AID 636; in the data active = inhibition above about 31%); details: absorbance 615 nm, about 18 h, stronger effect = higher value
# [6] = growth suppression of yeast trafficking mutant, preliminary HTS, modulators of trafficking downstream of Golgi apparatus project, 1536-format plate, OD 615 nm (AID 637; in the data active = inhibition above about 30%); details: yeast transport mutant growth, absorbance 615 nm, 18 h; stronger effect = higher value
# [7] = H69AR cells + 2 uM doxorubicin, measured here: viability with 2 uM doxorubicin, stronger effect = lower value
# [8] = H69AR cells, compound alone cytotoxicity
SMILES,viability [1],viability [2],viability [3],differential viability (reversal) ([4]; H69AR cells + 2 uM doxorubicin),"viability [4, 7] [%]","viability [4, 8] [%]",inhibition [5],inhibition [6]
CCC(C(=O)N1CCc2cc(OC)c(OC)cc2C1)c1ccccc1 (stereo unspecified),99% (inactive),109% (inactive),94.5% (inactive),2.46% (inactive),92,94.5,-4.52% (inactive),-11.9% (inactive)
COc1ccc(NC(=O)N2CCN(c3nc(-c4cccc(OC)c4)cs3)CC2)cc1,94% (inactive),49.3% (inactive),82.8% (inactive),-4.01% (inactive),86.8,82.8,-9.59% (inactive),-4.52% (inactive)
CCCCCCn1c(CN2CCCC(C)C2)nc2c1c(=O)n(C)c(=O)n2C (stereo unspecified),57% (inactive),111% (inactive),101% (inactive),7.51% (inactive),93.1,101,-7.12% (inactive),2.36% (inactive)
CCCC(OC(=O)CN1C(=O)COc2ccccc21)C(=O)NC1CCCC1 (stereo unspecified),63% (inactive),107% (inactive),91.7% (inactive),1.34% (inactive),90.3,91.7,-7.12% (inactive),3.09% (inactive)
Cc1nc2ccc(S(=O)(=O)NCC(=O)N(C)Cc3ccco3)cc2s1,109% (inactive),95.6% (inactive),91.6% (inactive),9.31% (inactive),82.3,91.6,-0.91% (inactive),3.93% (inactive)
Cc1ccc(S(=O)(=O)N2CCN(c3nc(C(C)C)c4c(c3C#N)CC(C)(C)OC4)CC2)cc1,65% (inactive),111% (inactive),79.6% (inactive),9.54% (inactive),70,79.6,-1.22% (inactive),-3.09% (inactive)
COc1ccccc1N1CCN(C(=O)c2cc(-c3ccc(Cl)c(Cl)c3)on2)CC1,122% (inactive),70.4% (inactive),57.9% (inactive),-6.66% (inactive),64.5,57.9,-4.13% (inactive),-1.82% (inactive)
CCCN(CCC)S(=O)(=O)c1ccc(C(=O)O)cc1,99% (inactive),96.2% (inactive),97.2% (inactive),10.1% (inactive),87.1,97.2,-0.52% (inactive),-1.5% (inactive)
CCCNC(=O)NS(=O)(=O)c1ccc(Cl)cc1,124% (inactive),85% (inactive),97.5% (inactive),10.4% (inactive),87.1,97.5,-1.17% (inactive),0.83% (inactive)
COc1ccccc1CC(=O)NCC1CCCO1 (stereo unspecified),110% (inactive),113% (inactive),99% (inactive),8.34% (inactive),90.7,99,-8.13% (inactive),-4.55% (inactive)
COc1ccc(-c2oc3ncn(CCN4CCOCC4)c(=N)c3c2-c2ccc(OC)cc2)cc1,82% (inactive),88.9% (inactive),24% (active),2.45% (inactive),21.5,24,-4.73% (inactive),-2.55% (inactive)
CCOC(=O)CSC1=C(C#N)C(c2ccc3c(c2)OCO3)CC(=O)N1 (stereo unspecified),90% (inactive),73.1% (inactive),13.1% (active),-52.4% (inactive),65.5,13.1,-5.41% (inactive),-2.36% (inactive)
CCOC(=O)C(C)C1(O)c2ccccc2-c2ncccc21 (stereo unspecified),91% (inactive),98.6% (inactive),102% (inactive),13% (inactive),88.6,102,-5.81% (inactive),1.27% (inactive)
CC(NCCc1ccc(O)cc1)C(O)c1ccc(O)cc1 (stereo unspecified),99% (inactive),101% (inactive),99.4% (inactive),7.11% (inactive),92.3,99.4,-2.73% (inactive),0.67% (inactive)
Cc1cccc(NC(=O)c2ccc3ccccc3n2)n1,91% (inactive),86.6% (inactive),76.3% (inactive),-18.1% (inactive),94.3,76.3,-0.13% (inactive),-1.83% (inactive)
CC(C)(C)n1ncc2c(=O)n(CC(=O)NCc3ccc(F)cc3)cnc21,95% (inactive),63.4% (inactive),14.6% (active),-59.8% (inactive),74.4,14.6,2.43% (inactive),-5.27% (inactive)
C=CCn1c(SCC(=O)Nc2ccccc2OC)nnc1-c1ccccn1,84% (inactive),92.4% (inactive),27.6% (active),-38.3% (inactive),65.9,27.6,-3.78% (inactive),-4.36% (inactive)
COc1ccc(S(=O)(=O)Nc2cc(C)on2)cc1OC,80% (inactive),97.1% (inactive),105% (inactive),1.57% (inactive),104,105,-1.1% (inactive),-5.81% (inactive)
Cn1c(CN2CCCCC2)nc2cc(NC(=O)c3ccccc3)ccc21,54% (inactive),102% (inactive),88.5% (inactive),-5.74% (inactive),94.2,88.5,-7.53% (inactive),-3.09% (inactive)
O=C1c2oc3ccccc3c(=O)c2C(c2cccnc2)N1Cc1ccco1 (stereo unspecified),98% (inactive),106% (inactive),87.8% (inactive),-0.59% (inactive),88.4,87.8,-0.96% (inactive),-2.36% (inactive)
O=c1c2cc3ccccc3n2cnn1Cc1ccccc1F,100% (inactive),57.9% (inactive),11.3% (active),-36.1% (inactive),47.4,11.3,-1.95% (inactive),2.3% (inactive)
COc1ccc(OC)c(N(CC(=O)Nc2cccnc2)S(=O)(=O)c2ccc(OC)c(OC)c2)c1,112% (inactive),91% (inactive),83.7% (inactive),-2.03% (inactive),85.7,83.7,-6.58% (inactive),0.91% (inactive)
O=C(Nc1nonc1NC(=O)C1CCCCC1)C1CCCCC1,111% (inactive),84.7% (inactive),89.9% (inactive),3.04% (inactive),86.8,89.9,-10% (inactive),1.94% (inactive)
COC(=O)C1=C(C)NC(C)=C(C(=O)OC)C1C(=O)OC1CCCCC1=O (stereo unspecified),89% (inactive),105% (inactive),97.3% (inactive),3.25% (inactive),94,97.3,-4.46% (inactive),-0.49% (inactive)

SMILES,viability [1],viability [2],viability [3],differential viability (reversal) ([4]; H69AR cells + 2 uM doxorubicin),"viability [4, 7] [%]","viability [4, 8] [%]",inhibition [5],inhibition [6]
Cc1cc(NC(=O)C(C)(C)C)no1,82% (inactive),92.7% (inactive),99.2% (inactive),16% (inactive),83.3,99.2,-1.2% (inactive),-0.73% (inactive)
O=S1(=O)CCC(N=Cc2cc(Br)ccc2O)C1 (stereo unspecified),94% (inactive),68.9% (inactive),78.1% (inactive),-14.3% (inactive),92.4,78.1,-5.62% (inactive),2.26% (inactive)
CN(C)c1nc(OCCOC(=O)Nc2ccc(Cl)cc2Cl)nc(N(C)C)n1,70% (inactive),103% (inactive),96.3% (inactive),16.4% (inactive),79.9,96.3,-5.21% (inactive),2.91% (inactive)
COC(=O)c1ccccc1NC(=O)C1CC=CCC1C(=O)O (stereo unspecified),117% (inactive),99.7% (inactive),84.8% (inactive),1.5% (inactive),83.3,84.8,-9.73% (inactive),-0.81% (inactive)
COc1ccc(S(=O)(=O)NCCSCc2ccco2)cc1Cl,48% (inactive),102% (inactive),92.4% (inactive),1.13% (inactive),91.3,92.4,-6.3% (inactive),4% (inactive)
COc1ccc2c(c1)c(CC(=O)OCC(=O)O)c(C)n2C(=O)c1ccc(Cl)cc1,133% (inactive),66.8% (inactive),96.2% (inactive),5.33% (inactive),90.9,96.2,-5.06% (inactive),-0.67% (inactive)
Nc1ncnc2c1ncn2[C@@H]1O[C@H](CO)[C@@H](O)[C@H]1O,105% (inactive),93.9% (inactive),113% (inactive),25.9% (inactive),87,113,-2.47% (inactive),0.33% (inactive)
O=C(CSc1nc2ccccc2[nH]1)N1CCCCC1,106% (inactive),102% (inactive),92.9% (inactive),8.96% (inactive),83.9,92.9,-6.44% (inactive),5.09% (inactive)
CCN1C(=O)C2(C(C#N)=C(N)Oc3n[nH]c(C(C)C)c32)c2ccccc21 (stereo unspecified),113% (inactive),103% (inactive),89.2% (inactive),-1.03% (inactive),90.2,89.2,-8.9% (inactive),-0.81% (inactive)
CCN(CC)CCOC(=O)C1(C2CCCCC2)CCCCC1,114% (inactive),72.7% (inactive),86.3% (inactive),3.1% (inactive),83.2,86.3,-2.6% (inactive),-3.33% (inactive)
Cc1cc(C)n(-c2nc3sc4c(c3c3nnc(SC(C)C)n23)CC(C)(C)OC4)n1,96% (inactive),96.6% (inactive),84.4% (inactive),2.36% (inactive),82,84.4,1.23% (inactive),17.6% (inactive)
COc1cccc(NC(=O)N(CCCN2CCOCC2)C(C)c2cc3cccc(OC)c3o2)c1 (stereo unspecified),65% (inactive),99.9% (inactive),93.2% (inactive),-3.43% (inactive),96.6,93.2,-8.08% (inactive),-0.55% (inactive)
CCn1cc(C2Nc3ccccc3C(=O)N2O)c(C)n1 (stereo unspecified),93% (inactive),126% (inactive),90% (inactive),-0.465% (inactive),90.5,90,-5.27% (inactive),-2.91% (inactive)
O=C(NC1CCS(=O)(=O)C1)OC1CCCCC1 (stereo unspecified),75% (inactive),111% (inactive),93.4% (inactive),-10.9% (inactive),104,93.4,-0.82% (inactive),1.82% (inactive)
CCOC(=O)c1[nH]c2ccc(F)cc2c1NC(=O)C(C)N1CCc2cc(OC)c(OC)cc2C1 (stereo unspecified),99% (inactive),57.9% (inactive),13.5% (active),-55.2% (inactive),68.7,13.5,-3.42% (inactive),7.87% (inactive)
Cc1cccc(CC2CC(=O)N(c3ccccc3)C2=O)c1 (stereo unspecified),117% (inactive),101% (inactive),102% (inactive),10.5% (inactive),91.9,102,-3.77% (inactive),-5.9% (inactive)
Cc1nc(-c2ccccc2)sc1C(N)=O,107% (inactive),96.4% (inactive),94.4% (inactive),-12.1% (inactive),106,94.4,-3.29% (inactive),12.6% (inactive)
O=C(O)C1CCCCC1C(=O)Nc1ccccn1 (stereo unspecified),115% (inactive),93.9% (inactive),108% (inactive),8.84% (inactive),99.4,108,-4.52% (inactive),-4.73% (inactive)
O=C(Nc1ccccn1)N1CCOCC1,123% (inactive),110% (inactive),95.5% (inactive),6.42% (inactive),89.1,95.5,-7.3% (inactive),-5.45% (inactive)
O=C(NS(=O)(=O)c1ccc(NC(=O)C2CCCO2)cc1)c1ccccc1 (stereo unspecified),79% (inactive),103% (inactive),92.8% (inactive),4.17% (inactive),88.7,92.8,-6.35% (inactive),-0.55% (inactive)
CC1(C)CC(=O)C2=C(C1)Nc1ccccc1N=C2,66% (inactive),82.3% (inactive),70.3% (inactive),-19.7% (inactive),90,70.3,-0.41% (inactive),2.73% (inactive)
CCOCCn1c(CN2CCC(Cc3ccccc3)CC2)nc2c1c(=O)n(C)c(=O)n2C,61% (inactive),89.7% (inactive),87.7% (inactive),29.8% (inactive),58,87.7,-8.22% (inactive),3.55% (inactive)
O=C1C2ON(c3ccc(Cl)cc3)C(c3ccco3)C2C(=O)N1c1ccccc1 (stereo unspecified),116% (inactive),81.4% (inactive),100% (inactive),8.97% (inactive),91.2,100,-2.6% (inactive),-3.61% (inactive)
